# Laboratory results: ChEMBL document CHEMBL1157420, “2-phenyl-4-piperazinylbenzimidazoles: orally active inhibitors of the gonadotropin releasing hormone (GnRH) receptor” (Bioorg Med Chem, 2008)
# Calls of active or inactive are those of the source. No cut-off for these calls is given here.
# Columns and labels:
# [1] = target: T1, Gonadotropin-releasing hormone receptor (Homo sapiens, UniProt P30968); assay: Displacement of [125I]-(D-Trp6)LHRH from human recombinant GnRH receptor
# T1 sequence (P30968 whole entry): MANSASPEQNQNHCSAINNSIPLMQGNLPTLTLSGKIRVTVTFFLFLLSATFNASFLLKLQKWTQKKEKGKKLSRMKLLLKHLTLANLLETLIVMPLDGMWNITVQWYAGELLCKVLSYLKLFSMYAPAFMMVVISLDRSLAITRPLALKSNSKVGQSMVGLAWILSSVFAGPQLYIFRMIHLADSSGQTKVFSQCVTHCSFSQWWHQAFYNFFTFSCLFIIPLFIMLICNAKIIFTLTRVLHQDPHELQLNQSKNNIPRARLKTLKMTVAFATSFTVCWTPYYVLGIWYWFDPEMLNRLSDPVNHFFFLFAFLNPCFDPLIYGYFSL
# How it was run: (§1)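 Membranes from recombinant cells expressing human or rat GnRH receptor, made in 25 mM Tris-Cl pH 7.4 with 0.1% sodium azide and 0.1% BSA. 50 μg protein incubated with about 50,000 cpm 125I-(D-Trp6)-LHRH for 2 h at 4 °C, with increasing unlabeled competitor. Filtered on BSA-presoaked glass-fiber filters, washed twice, counted by gamma counter. Percent inhibition and IC50 derived.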
# [2] = target: T2, Gonadotropin-releasing hormone receptor (Rattus norvegicus, UniProt P30969); assay: Displacement of [125I]-(D-Trp6)LHRH from rat recombinant GnRH receptor; how it was run: as §1
# T2 sequence (P30969 whole entry): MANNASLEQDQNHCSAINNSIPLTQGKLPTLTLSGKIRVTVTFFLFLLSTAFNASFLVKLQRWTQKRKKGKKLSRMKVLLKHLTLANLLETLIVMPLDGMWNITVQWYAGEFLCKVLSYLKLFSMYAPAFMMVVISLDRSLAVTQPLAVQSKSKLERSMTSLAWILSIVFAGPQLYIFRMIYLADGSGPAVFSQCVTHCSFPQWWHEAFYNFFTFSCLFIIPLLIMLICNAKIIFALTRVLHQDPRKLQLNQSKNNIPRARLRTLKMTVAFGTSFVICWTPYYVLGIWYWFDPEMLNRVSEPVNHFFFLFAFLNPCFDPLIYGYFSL
# [3] = target: T1, Gonadotropin-releasing hormone receptor; assay: Antagonist activity at human recombinant GnRH receptor assessed as reduction in (D-Trp6)LHRH-induced myo-(1,2)-[3H]inositol production; format: functional
# How it was run: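 Recombinant cells expressing human GnRH receptor, pre-labeled with myo-(1,2)-3H-inositol, incubated 1 h in medium with lithium chloride and D-Trp6-LHRH, with or without antagonist. Cells then lysed and labeled inositol phosphates separated from inositol by […] and counted. Run in triplicate, repeated in three independent experiments; IC50 derived.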
# [4] = target: T2, Gonadotropin-releasing hormone receptor; assay: Antagonist activity at […] GnRH receptor in CO2 asphyxiated rat primary pituitary cells assessed as reduction in (D-Trp6)LHRH-induced LH release; format: functional, cell-based, Pituitary gland cell
# How it was run: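 Anterior pituitaries from adult rats were minced, dissociated and plated at 30,000 cells/well in DMEM with 25 mM Hepes and 10% FBS, then cultured 72 h at 37 °C, 5% CO2. After washing, cells were treated 3 h in 0.1% BSA medium with an antagonist dose response plus an ED50 concentration of D-Trp6-LHRH. LH in medium measured by RIA; cell toxicity checked by CellTiter-Glo.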
# [5] = Half life in rat plasma at 1.0 mg/kg, iv; format: ADME, organism-based; design: dose 1 mg/kg, route intravenous
# [6] = AUC (0 to infinity) in rat at 1.0 mg/kg, iv; format: ADME, organism-based; design: time infinity, dose 1 mg/kg, route intravenous; details: plasma
# [7] = Plasma clearance in rat at 1.0 mg/kg, iv; format: ADME, organism-based; design: dose 1 mg/kg, route intravenous
# [8] = Volume of distribution at steady state in rat at 1.0 mg/kg, iv; format: ADME, organism-based; design: dose 1 mg/kg, route intravenous; details: in vivo, read-out: Vdss
# [9] = Half life in rat plasma at 20 mg/kg, po; format: ADME, organism-based; design: dose 20 mg/kg, route oral
# [10] = Tmax in rat at 20 mg/kg, po; format: ADME, organism-based; design: dose 20 mg/kg, route oral; details: in vivo
# [11] = Cmax in rat at 20 mg/kg, po; format: ADME, organism-based; design: dose 20 mg/kg, route oral; details: in vivo
# [12] = AUC (0 to infinity) in rat at 20 mg/kg, po; format: ADME, organism-based; design: time infinity, dose 20 mg/kg, route oral; details: plasma
# [13] = Bioavailability in rat at 20 mg/kg, po; format: ADME, organism-based; details: in vivo
# Rattus norvegicus = assay: Activity in orchidectomized castrated Sprague-Dawley rat assessed as reduction in LH level at 30 mg/kg, po after 24 hrs; format: functional, organism-based; design: dose 30 mg/kg; details: in the assay text read “after 1 to 6 hrs” for “after 24 hrs”
# How it was run: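 Male Sprague–Dawley rats ten days post-castration, jugular-catheterized; basal blood drawn, then vehicle (2% Tween 80/0.04 N HCl) or antagonist given orally. Blood sampled at regular intervals, plasma LH measured by ELISA. Figure legend gives PEG 400 as vehicle, nine animals per group, t = 0 levels set to 100.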
# [14] = target: 5-hydroxytryptamine receptor 2A (Homo sapiens, UniProt P28223); assay: Binding affinity to 5HT2A receptor
# Chain of 5-hydroxytryptamine receptor 2A (P28223 whole entry): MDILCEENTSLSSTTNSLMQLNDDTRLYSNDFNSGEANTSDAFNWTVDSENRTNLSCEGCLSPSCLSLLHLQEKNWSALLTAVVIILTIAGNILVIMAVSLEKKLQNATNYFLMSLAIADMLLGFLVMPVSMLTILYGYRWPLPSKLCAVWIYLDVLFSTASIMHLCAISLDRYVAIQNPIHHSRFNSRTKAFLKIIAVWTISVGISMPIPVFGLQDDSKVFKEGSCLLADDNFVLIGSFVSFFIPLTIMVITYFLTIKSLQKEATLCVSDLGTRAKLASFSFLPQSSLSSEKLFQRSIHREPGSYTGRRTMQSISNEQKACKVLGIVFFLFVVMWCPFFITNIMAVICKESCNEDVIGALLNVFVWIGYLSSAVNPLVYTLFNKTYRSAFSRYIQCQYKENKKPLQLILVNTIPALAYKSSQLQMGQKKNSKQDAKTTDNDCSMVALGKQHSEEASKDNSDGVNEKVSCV
compound,measurement,setting,value
CCn1cc(CN2CCN(c3cccc4[nH]c(-c5ccc(C(C)(C)C)cc5)nc34)CC2)c(=O)[nH]c1=O,IC50,[1],11 nM
same,IC50,[2],32 nM
same,IC50,[3],4 nM
same,IC50,[4],59 nM
same,half-life,[5],1.1 h
same,AUC(0-inf),[6],190 ng·h/mL
same,clearance,[7],95 mL/min/kg
same,Vd,[8],4.8 L/kg
same,half-life,[9],3.1 h
same,Tmax,[10],0.67 h
same,Cmax,[11],480 ng/mL
same,AUC(0-inf),[12],2720 ng·h/mL
same,bioavailability,[13],74%
same,Activity,Rattus norvegicus,Active
same,Ki,[14],230 nM
